Laboratory results: ChEMBL document CHEMBL5661979, “Pharmacological inhibition of BMK1 suppresses tumor growth through promyelocytic leukemia protein” (Cancer Cell, 2010)
The source made the active and inactive calls. No cut-off for these calls is given here.

Experiments:
[1] = target: T1, Mitogen-activated protein kinase kinase kinase kinase 2 (Homo sapiens) (UniProt Q12851); assay: Inhibition of GCK in human HeLa cells lysate at 50 uM pre incubated for 15 mins followed by ADP acyl phosphate probe addition and measured after 10 mins by LC-MS/MS analysis relative to control; assay type: subcellular; conditions: time 25.0 min
T1 sequence (whole entry): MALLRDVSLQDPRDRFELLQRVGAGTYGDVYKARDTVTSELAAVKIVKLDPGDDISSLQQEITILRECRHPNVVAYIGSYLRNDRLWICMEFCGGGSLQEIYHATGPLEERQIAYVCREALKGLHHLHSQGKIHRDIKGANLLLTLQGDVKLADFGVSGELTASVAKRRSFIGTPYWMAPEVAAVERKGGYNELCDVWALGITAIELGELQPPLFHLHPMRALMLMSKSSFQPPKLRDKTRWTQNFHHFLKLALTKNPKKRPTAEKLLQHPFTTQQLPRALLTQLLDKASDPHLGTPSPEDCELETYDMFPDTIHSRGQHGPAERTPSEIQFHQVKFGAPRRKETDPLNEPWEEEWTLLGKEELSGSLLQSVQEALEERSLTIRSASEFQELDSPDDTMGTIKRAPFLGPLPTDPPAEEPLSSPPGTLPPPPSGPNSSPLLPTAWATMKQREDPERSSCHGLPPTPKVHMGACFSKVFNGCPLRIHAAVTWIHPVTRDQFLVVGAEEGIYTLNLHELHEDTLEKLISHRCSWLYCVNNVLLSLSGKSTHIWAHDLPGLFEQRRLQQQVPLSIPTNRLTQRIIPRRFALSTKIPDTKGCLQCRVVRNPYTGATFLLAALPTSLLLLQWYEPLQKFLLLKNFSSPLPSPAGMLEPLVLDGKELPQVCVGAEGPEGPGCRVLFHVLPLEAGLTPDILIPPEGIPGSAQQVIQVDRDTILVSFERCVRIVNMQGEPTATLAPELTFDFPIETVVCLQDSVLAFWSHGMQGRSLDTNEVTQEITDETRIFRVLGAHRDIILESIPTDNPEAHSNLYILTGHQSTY

[2] = target: T2, Serine/threonine-protein kinase Sgk3 (Homo sapiens) (UniProt Q96BR1); assay: Inhibition of SGK3 in human HeLa cells lysate at 2 uM pre incubated for 15 mins followed by ATP acyl phosphate probe addition and measured after 10 mins by LC-MS/MS analysis relative to control; assay type: subcellular; conditions: time 25.0 min
T2 sequence (whole entry): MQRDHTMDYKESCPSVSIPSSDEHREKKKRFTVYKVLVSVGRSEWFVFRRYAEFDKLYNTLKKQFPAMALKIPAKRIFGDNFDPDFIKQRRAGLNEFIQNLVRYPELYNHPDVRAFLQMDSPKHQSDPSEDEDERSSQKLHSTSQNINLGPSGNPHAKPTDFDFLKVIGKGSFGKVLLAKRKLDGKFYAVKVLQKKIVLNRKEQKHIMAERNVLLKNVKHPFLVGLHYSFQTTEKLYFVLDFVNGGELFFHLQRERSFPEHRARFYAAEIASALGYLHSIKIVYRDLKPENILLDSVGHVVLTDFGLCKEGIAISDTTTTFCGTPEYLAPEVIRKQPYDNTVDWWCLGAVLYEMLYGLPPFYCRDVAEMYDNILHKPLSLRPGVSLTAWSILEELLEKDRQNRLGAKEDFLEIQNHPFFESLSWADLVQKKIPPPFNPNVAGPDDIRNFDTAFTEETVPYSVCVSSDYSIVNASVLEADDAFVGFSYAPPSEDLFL

[3] = target: Phosphatidylinositol 4-phosphate 3-kinase C2 domain-containing subunit beta (Homo sapiens, UniProt O00750); assay: Inhibition of PIK3C2B in human HeLa cells lysate at 50 uM pre incubated for 15 mins followed by ATP acyl phosphate probe addition and measured after 10 mins by LC-MS/MS analysis relative to control; assay type: subcellular; conditions: time 25.0 min
[4] = Toxicity in C57Bl/6 mouse assessed as effect on globulin level at 50 mg/kg, ip for 14 days (reference value: 2.3 g/dl); assay type: organism-based; conditions: in vivo, 336 h, time 14 day
[5] = target: Serine/threonine-protein kinase SMG1 (Homo sapiens, UniProt Q96Q15); assay: Inhibition of SMG1 in human HeLa cells lysate at 50 uM pre incubated for 15 mins followed by ATP acyl phosphate probe addition and measured after 10 mins by LC-MS/MS analysis relative to control; assay type: subcellular; conditions: time 25.0 min
[6] = target: Cyclin-dependent kinase 1 (Homo sapiens, UniProt P06493); assay: Inhibition of CDC2 in human HeLa cells lysate pre incubated for 15 mins followed by ADP acyl phosphate probe addition and measured after 10 mins by LC-MS/MS analysis; assay type: subcellular
How it was run: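 KiNativ profiling in HeLa lysate (5 mg/mL total protein). Lysate incubated 15 min with inhibitor at 50, 10, 2, 0.8 or 0 μM. ATP or ADP acylphosphate probe then added (5 μM final) and reacted 10 min. Reaction stopped with urea and analysed by targeted MS, using up to four fragment ions per kinase peptide-probe conjugate. % inhibition taken against untreated lysate. Run in duplicate.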

[7] = target: STE20-related kinase adapter protein beta (Homo sapiens, UniProt Q9C0K7); assay: Inhibition of ALS2CR2 in human HeLa cells lysate pre incubated for 15 mins followed by ADP acyl phosphate probe addition and measured after 10 mins by LC-MS/MS analysis; assay type: subcellular
How it was run: (§1)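 HeLa cell lysates (5 mg/mL total protein) were preincubated with inhibitor at 0, 0.8, 2, 10 or 50 μM for 15 min. ATP or ADP acylphosphate probe was then added (5 μM final) for 10 min, and reactions were stopped with urea. Up to four fragment ions per kinase probe-peptide were quantified by targeted MS. % inhibition was taken relative to untreated lysate. Run in duplicate.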

[8] = target: AMPK alpha1/alpha2 (Homo sapiens, UniProt P54646+Q13131); assay: Inhibition of AMPKalpha1/2 in human HeLa cells lysate pre incubated for 15 mins followed by ATP acyl phosphate probe addition and measured after 10 mins by LC-MS/MS analysis; assay type: subcellular; how it was run: as §1
[9] = target: Interferon-induced, double-stranded RNA-activated protein kinase (Homo sapiens, UniProt P19525); assay: Inhibition of PKR in human HeLa cells lysate at 50 uM pre incubated for 15 mins followed by ADP acyl phosphate probe addition and measured after 10 mins by LC-MS/MS analysis relative to control; assay type: subcellular; conditions: time 25.0 min
[10] = test system: Lewis lung carcinoma; assay: Antitumor activity against PML knock down mouse LL2 cells allografted in C57Bl/6 mouse assessed as reduction tumor growth at 50 mg/kg, ip administered on day 7 post implantation measured after 17 days; assay type: functional, organism-based; conditions: time 10.0 day

Cyclin-dependent kinase 1, sequence (P06493 whole entry, the tested form may be a part): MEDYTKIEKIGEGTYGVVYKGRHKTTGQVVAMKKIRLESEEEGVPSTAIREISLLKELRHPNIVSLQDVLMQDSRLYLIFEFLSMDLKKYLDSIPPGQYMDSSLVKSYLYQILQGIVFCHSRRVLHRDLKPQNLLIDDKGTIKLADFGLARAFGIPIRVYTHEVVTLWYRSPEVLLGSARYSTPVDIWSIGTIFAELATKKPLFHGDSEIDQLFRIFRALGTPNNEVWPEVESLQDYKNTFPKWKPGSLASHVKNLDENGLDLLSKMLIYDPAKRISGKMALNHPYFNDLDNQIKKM
Interferon-induced, double-stranded RNA-activated protein kinase, sequence (P19525 whole entry): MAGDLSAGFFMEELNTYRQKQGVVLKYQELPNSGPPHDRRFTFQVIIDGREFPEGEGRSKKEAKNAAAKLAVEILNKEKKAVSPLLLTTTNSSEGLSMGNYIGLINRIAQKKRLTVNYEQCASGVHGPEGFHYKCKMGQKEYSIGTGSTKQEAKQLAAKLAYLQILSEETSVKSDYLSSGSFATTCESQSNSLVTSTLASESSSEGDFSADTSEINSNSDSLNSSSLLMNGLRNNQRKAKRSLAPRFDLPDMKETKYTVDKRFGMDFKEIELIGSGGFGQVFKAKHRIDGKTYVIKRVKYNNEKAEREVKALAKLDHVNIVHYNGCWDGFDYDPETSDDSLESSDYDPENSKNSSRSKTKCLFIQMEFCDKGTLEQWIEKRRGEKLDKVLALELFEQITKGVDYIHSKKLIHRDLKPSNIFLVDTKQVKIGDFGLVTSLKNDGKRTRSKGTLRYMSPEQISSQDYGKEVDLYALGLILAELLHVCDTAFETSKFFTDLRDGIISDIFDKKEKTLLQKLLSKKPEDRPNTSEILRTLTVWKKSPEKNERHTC
AMPK alpha1/alpha2, sequence (P54646 whole entry): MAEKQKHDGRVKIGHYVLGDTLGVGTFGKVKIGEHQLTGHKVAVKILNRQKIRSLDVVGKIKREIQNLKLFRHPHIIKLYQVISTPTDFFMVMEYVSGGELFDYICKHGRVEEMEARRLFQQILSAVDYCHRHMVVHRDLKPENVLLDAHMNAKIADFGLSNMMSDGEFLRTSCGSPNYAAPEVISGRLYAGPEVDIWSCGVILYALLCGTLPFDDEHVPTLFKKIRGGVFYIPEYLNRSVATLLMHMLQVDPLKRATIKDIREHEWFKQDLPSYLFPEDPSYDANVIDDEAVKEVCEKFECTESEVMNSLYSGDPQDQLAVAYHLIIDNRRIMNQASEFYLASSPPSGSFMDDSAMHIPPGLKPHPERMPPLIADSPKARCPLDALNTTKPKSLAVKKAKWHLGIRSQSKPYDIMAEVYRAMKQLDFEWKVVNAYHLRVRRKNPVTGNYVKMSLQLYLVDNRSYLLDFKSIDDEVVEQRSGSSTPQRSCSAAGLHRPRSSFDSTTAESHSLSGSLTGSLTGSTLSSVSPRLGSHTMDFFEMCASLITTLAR
AMPK alpha1/alpha2, sequence (Q13131 whole entry): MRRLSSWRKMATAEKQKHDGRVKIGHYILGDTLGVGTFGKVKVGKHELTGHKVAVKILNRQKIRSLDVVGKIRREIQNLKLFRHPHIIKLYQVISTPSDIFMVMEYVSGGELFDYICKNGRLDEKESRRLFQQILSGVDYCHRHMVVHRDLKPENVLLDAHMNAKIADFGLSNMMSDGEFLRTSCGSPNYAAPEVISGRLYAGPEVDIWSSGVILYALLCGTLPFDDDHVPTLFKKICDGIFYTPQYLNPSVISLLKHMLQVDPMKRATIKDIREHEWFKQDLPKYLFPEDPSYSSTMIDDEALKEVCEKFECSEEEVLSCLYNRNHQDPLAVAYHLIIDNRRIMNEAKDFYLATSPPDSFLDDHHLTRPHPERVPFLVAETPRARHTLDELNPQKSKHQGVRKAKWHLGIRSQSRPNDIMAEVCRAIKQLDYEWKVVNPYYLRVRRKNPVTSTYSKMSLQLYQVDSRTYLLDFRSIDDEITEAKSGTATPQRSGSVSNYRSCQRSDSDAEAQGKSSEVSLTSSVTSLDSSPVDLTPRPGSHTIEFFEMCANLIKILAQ
STE20-related kinase adapter protein beta, sequence (Q9C0K7 whole entry, the tested form may be a part): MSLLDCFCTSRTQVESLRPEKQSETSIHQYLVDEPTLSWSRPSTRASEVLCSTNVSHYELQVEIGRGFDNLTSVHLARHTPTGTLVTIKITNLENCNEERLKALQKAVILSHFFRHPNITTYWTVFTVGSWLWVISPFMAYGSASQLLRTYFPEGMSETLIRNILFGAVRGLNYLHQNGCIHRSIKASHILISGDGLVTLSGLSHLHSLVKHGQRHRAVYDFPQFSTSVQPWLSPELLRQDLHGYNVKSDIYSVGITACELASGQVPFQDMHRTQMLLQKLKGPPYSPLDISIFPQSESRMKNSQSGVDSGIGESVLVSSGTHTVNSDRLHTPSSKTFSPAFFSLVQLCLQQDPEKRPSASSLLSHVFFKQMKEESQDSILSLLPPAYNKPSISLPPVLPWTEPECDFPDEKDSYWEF
Phosphatidylinositol 4-phosphate 3-kinase C2 domain-containing subunit beta, sequence (O00750 whole entry, the tested form may be a part): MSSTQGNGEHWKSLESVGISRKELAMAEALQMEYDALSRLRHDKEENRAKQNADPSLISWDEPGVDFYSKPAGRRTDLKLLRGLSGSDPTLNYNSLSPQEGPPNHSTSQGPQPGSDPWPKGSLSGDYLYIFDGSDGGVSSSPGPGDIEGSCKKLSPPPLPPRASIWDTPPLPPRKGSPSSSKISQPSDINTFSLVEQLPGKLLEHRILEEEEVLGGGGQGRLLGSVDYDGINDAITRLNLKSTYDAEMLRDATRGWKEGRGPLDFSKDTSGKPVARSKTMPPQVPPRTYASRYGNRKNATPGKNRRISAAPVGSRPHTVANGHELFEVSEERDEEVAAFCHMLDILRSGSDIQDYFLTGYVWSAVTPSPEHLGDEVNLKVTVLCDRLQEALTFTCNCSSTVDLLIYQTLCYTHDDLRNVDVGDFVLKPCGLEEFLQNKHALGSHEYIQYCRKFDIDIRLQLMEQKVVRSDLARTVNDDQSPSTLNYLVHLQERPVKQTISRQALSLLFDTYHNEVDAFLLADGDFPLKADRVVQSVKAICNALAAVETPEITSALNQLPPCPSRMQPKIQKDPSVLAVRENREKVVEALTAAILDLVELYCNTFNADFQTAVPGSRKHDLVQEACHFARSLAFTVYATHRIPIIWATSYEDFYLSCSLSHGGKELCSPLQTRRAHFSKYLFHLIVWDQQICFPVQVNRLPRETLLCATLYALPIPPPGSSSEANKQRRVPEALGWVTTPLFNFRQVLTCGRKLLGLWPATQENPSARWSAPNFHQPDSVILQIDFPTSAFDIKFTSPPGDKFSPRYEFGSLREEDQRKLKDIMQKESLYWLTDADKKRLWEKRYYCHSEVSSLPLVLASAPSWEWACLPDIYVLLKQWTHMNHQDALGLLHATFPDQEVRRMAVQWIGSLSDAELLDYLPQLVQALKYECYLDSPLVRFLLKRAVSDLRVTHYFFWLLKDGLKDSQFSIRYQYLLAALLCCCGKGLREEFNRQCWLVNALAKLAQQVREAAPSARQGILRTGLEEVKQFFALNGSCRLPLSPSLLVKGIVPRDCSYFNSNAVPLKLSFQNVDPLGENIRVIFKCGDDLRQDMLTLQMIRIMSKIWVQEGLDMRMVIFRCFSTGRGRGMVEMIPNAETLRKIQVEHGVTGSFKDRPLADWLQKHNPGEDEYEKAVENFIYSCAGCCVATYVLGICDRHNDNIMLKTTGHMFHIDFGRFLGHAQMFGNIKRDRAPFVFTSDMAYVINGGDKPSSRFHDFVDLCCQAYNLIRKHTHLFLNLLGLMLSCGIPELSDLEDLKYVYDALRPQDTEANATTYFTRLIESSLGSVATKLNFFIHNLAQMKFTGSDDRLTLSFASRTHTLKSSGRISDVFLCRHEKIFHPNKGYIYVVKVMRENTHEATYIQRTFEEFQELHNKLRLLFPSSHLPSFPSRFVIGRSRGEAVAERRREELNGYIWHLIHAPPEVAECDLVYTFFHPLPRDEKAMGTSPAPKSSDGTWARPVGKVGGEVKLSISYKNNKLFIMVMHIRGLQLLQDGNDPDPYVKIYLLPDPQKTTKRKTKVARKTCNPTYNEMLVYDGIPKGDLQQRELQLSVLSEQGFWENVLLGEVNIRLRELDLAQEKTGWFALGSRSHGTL

In the case of `CCOc1cc(N2CCC(O)CC2)ccc1Nc1ncc2c(n1)N(C)c1ccccc1C(=O)N2C`, the inhibition [1] is reported as 34.5%, the inhibition [2] is reported as 15.9% and the inhibition [3] is reported as 46.3%. It also gave an Activity [4] of 2.5 g/dL, an inhibition [5] of -1.9% and an IC50 [6] of over 50 µM. It also gave an IC50 [7] of over 50 µM, an IC50 [8] of over 50 µM and an inhibition [9] of -8.7%. For the same molecule, the Activity [10] was “inactive”.
